Assay results as given in ChEMBL document CHEMBL1142292, “Synthesis and biological activity of novel peptide mimetics as melanocortin receptor agonists” (Bioorg Med Chem Lett, 2008).

Tests used:
[1] = target: T1, Melanocyte-stimulating hormone receptor (Homo sapiens, UniProt Q01726); assay: Agonist activity at human MC1 receptor expressed in HEK293 cells; type: functional, cell-based
Summary of the method: (§1)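 HEK293 cells stably transfected with the receptor subtype and a CRE-luciferase reporter; cells assayed in 96-well format for luciferase activity. Response expressed as percent of maximal activity (Emax) of NDP-MSH (MT-I) reference agonist.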

[2] = target: T1, Melanocyte-stimulating hormone receptor; assay: Displacement of europium labeled NDP-alpha-MSH from human MC1 receptor expressed in HEK293 cells; type: cell-based
Summary of the method: (§2)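 HEK293 cells stably transfected with each human receptor subtype; competing unlabeled ligands displace a constant concentration of europium-labeled NDP-α-MSH, read by time-resolved fluorometry; IC50 and Ki calculated.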

Melanocortin receptor 3 [3] = target: T2, Melanocortin receptor 3 (Homo sapiens, UniProt P41968); assay: Agonist activity at human MC3 receptor expressed in HEK293 cells; type: functional, cell-based; summary of the method: as §1
T2 sequence (P41968 whole entry): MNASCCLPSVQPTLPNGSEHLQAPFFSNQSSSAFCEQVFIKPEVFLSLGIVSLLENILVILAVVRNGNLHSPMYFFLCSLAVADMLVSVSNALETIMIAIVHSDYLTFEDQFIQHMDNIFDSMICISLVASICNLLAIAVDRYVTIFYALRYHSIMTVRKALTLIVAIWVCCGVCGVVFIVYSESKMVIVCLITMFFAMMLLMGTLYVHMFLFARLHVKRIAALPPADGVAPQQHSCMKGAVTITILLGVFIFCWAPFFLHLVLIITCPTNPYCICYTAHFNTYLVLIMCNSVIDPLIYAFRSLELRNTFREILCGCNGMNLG

Melanocortin receptor 4 [4] = target: T3, Melanocortin receptor 4 (Homo sapiens, UniProt P32245); assay: Agonist activity at human MC4 receptor expressed in HEK293 cells; type: functional, cell-based; summary of the method: as §1
T3 sequence (P32245 whole entry): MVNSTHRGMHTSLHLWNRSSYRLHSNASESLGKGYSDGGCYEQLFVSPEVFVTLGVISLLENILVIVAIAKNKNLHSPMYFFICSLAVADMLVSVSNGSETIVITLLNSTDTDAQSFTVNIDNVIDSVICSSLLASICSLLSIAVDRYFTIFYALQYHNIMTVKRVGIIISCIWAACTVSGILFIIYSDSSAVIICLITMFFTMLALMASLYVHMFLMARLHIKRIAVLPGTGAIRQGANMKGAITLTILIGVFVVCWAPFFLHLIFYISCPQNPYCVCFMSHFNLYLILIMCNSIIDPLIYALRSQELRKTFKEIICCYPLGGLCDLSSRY

Melanocortin receptor 3 [5] = target: T2, Melanocortin receptor 3; assay: Displacement of europium labeled NDP-alpha-MSH from human MC3 receptor expressed in HEK293 cells; type: cell-based; summary of the method: as §2
Melanocortin receptor 4 [6] = target: T3, Melanocortin receptor 4; assay: Displacement of europium labeled NDP-alpha-MSH from human MC4 receptor expressed in HEK293 cells; type: cell-based; summary of the method: as §2

T1 sequence (Q01726 whole entry): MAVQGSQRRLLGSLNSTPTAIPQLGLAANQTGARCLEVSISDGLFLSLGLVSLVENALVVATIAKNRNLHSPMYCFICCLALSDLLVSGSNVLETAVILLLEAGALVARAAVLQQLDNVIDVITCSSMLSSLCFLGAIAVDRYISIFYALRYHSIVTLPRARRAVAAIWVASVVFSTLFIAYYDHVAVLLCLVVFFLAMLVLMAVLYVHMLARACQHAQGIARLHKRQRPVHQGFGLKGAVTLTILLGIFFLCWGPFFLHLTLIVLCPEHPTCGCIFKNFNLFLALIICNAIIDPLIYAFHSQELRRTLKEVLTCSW

| SMILES | EC50 [1] [µM] | Ki [2] [µM] | EC50 (Melanocortin receptor 3 [3]) [µM] | EC50 (Melanocortin receptor 4 [4]) [µM] | Ki (Melanocortin receptor 3 [5]) [µM] | Ki (Melanocortin receptor 4 [6]) [µM] |
| --- | --- | --- | --- | --- | --- | --- |
| N=C(N)NCCC[C@H](NC(=O)[C@H](N)Cc1ccc(F)cc1)C(=O)N1CCCCC1 | > 50 | > 100 | > 25 | > 50 | > 100 | > 25 |
| N=C(N)NCCC[C@H](CC1CCCCC1)NC(=O)[C@H](N)Cc1ccc(F)cc1 | > 25 | – | > 15 | > 50 | 9.1 | 6.7 |
| NC(N)=NCCC[C@H](Cc1ccccc1)NC(=O)[C@H](N)Cc1ccc(F)cc1 | – | > 25 | > 100 | > 100 | 3.5 | 4.2 |
| N[C@H](Cc1ccc(Cl)cc1)C(=O)N1CCC(Cn2cncn2)(C2CCCCC2)CC1 | 2 | > 10 | 0.23 | 0.016 | 2.3 | 0.023 |
| N[C@H](Cc1ccc(F)cc1)C(=O)NCCC(Cn1cncn1)C1CCCCC1 (some centres undefined) | > 25 | > 25 | > 50 | > 25 | 4.5 | > 50 |
| NC(N)=NCCC[C@@H](CN1CCCCC1)NC(=O)[C@H](N)Cc1ccc(F)cc1 | > 50 | > 100 | > 100 | > 100 | > 100 | > 100 |
